From ChEMBL document CHEMBL1126221, “Antimitotic agents: structure-activity studies with some pyridine derivatives” (J Med Chem, 1992)
Several values for one entry are separate records, joined by “and”; a condition that tells them apart may be missing. Equal entries are not always repeated.

Tests used:
L1210 [1] = test: Concentration required to inhibit proliferation of cultured lymphoid leukemia L1210 cells to 50% growth over 48 hours; format: functional, cell-based; conditions: Mus musculus, L1210, 48 h
Summary of the method: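 Cultured lymphoid leukemia L1210 cells were exposed to agent for 48 h. IC50 is the micromolar concentration that holds proliferation to 50% growth.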

P388 [2] = test: Compound was evaluated for antitumor activity against mice implanted with lymphatic leukemia P388 cells (10e6 tumor cells) after intraperitoneal administration of 400 mg/kg per injection (1-5 days); format: functional; conditions: Mus musculus, P388, ip
Summary of the method: (§1)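 Mice implanted ip with 10⁶ lymphocytic leukemia P388 cells; drug given ip on days 1-5. Read-out is % increase in life span (% ILS) versus untreated controls, reported at the highest nontoxic dose tested.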

L1210 [3] = test: Compound was evaluated for antitumor activity against mice implanted with lymphatic leukemia L1210 cells (10e6 tumor cells) after intraperitoneal administration of 50 mg/kg per injection; format: functional; conditions: Mus musculus, L1210, ip
P388 [4] = test: Compound was evaluated for antitumor activity against mice implanted with lymphatic leukemia P388 cells (10e6 tumor cells) after intraperitoneal administration of 100 mg/kg per injection; format: functional; conditions: Mus musculus, P388, ip
[5] = Compound's concentration required to inhibit proliferation of cultured KB cells to 50% growth during 48 hours.; format: functional, cell-based; conditions: Homo sapiens
P388 [6] = test: Compound was evaluated for antitumor activity against mice implanted with lymphatic leukemia P388 cells (10e6 tumor cells) after intraperitoneal administration of 5 mg/kg per injection (1-5 days); format: functional; conditions: Mus musculus, P388, ip; summary of the method: as §1
L1210 (mouse) = test: Compound was evaluated for antitumor activity against mice implanted with lymphatic leukemia L1210 cells (10e6 tumor cells) after intraperitoneal administration of 50 mg/kg per injection (single dose on day 1); conditions: L1210, ip, 24 h
L1210 [7] = test: Effect on the mitosis of cultured L1210 cells measured in metaphase at 12 hours and 3 uM concentration; format: functional, Mus musculus
Summary of the method: (§2)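 Cultured L1210 cells were exposed for 12 h to 0, 3, 10, 30, 50 or 100 μM agent. Read-out was the percentage of cells in metaphase.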

L1210 [8] = test: Effect of the compound(10 uM) on DNA synthesis in L1210 cells in culture measured as incorporation of [5-3H]-Urd; format: functional, Mus musculus
L1210 [9] = test: Effect on the mitosis of cultured L1210 cells measured in metaphase at 12 hours and 0 uM concentration; format: functional, Mus musculus; summary of the method: as §2
L1210 [10] = test: Effect of the compound(25 uM) on DNA synthesis in L1210 cells in culture measured as incorporation of [3H]dThd; format: functional, Mus musculus
Summary of the method: (§3)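 Cultured L1210 cells were treated with agent at 2.5–50 μM. Labeled precursor incorporation is reported as percent of control: [3H]dThd into DNA, […] into DNA and RNA, and [3H]L-Leu into protein.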

L1210 [11] = test: Effect of the compound(25 uM) on DNA synthesis in L1210 cells in culture measured as incorporation of [3H]L-Leu; format: functional, Mus musculus; conditions: in the assay text read “protein synthesis” for “DNA synthesis”; summary of the method: as §3
L1210 [12] = test: Effect on the mitosis of cultured L1210 cells measured in metaphase at 12 hours and 10 uM concentration; format: functional, Mus musculus; summary of the method: as §2
L1210 [13] = test: Effect of the compound(25 uM) on RNA synthesis in L1210 cells in culture measured as […]; format: functional, Mus musculus
L1210 [14] = test: Effect of the compound(5 uM) on RNA synthesis in L1210 cells in culture measured as […]; format: functional, Mus musculus
L1210 [15] = test: Effect of the compound(10 uM) on DNA synthesis in L1210 cells in culture measured as incorporation of [3H]L-Leu; format: functional, Mus musculus; conditions: in the assay text read “protein synthesis” for “DNA synthesis”; summary of the method: as §3
L1210 [16] = test: Effect on the mitosis of cultured L1210 cells measured in metaphase at 12 hours and 100 uM concentration; format: functional, Mus musculus; summary of the method: as §2
L1210 [17] = test: Effect of the compound(10 uM) on RNA synthesis in L1210 cells in culture measured as incorporation of [5-3H]-Urd; format: functional, Mus musculus; summary of the method: as §3
L1210 [18] = test: Effect of the compound(5 uM) on DNA synthesis in L1210 cells in culture measured as incorporation of [5-3H]-Urd; format: functional, Mus musculus; summary of the method: as §3
L1210 [19] = test: Effect on the mitosis of cultured L1210 cells measured in metaphase at 12 hours and 30 uM concentration; format: functional, Mus musculus; summary of the method: as §2
L1210 [20] = test: Effect of the compound(5 uM) on DNA synthesis in L1210 cells in culture measured as incorporation of [3H]-L-Leu; format: functional, Mus musculus; conditions: in the assay text read “protein synthesis” for “DNA synthesis”; summary of the method: as §3
P388 [21] = test: Compound was evaluated for antitumor activity against mice implanted with lymphatic leukemia P388 cells (10e6 tumor cells) after intraperitoneal administration of 75 mg/kg per injection (1-5 days); format: functional; conditions: Mus musculus, P388, ip; summary of the method: as §1
L1210 [22] = test: Effect of the compound(25 uM) on DNA synthesis in L1210 cells in culture measured as incorporation of [5-3H]-Urd; format: functional, Mus musculus; summary of the method: as §3
P388 [23] = test: Compound was evaluated for antitumor activity against mice implanted with lymphatic leukemia P388 cells (10e6 tumor cells) after intraperitoneal administration of 300 mg/kg per injection (1-5 days); format: functional; conditions: Mus musculus, P388, ip; summary of the method: as §1
L1210 [24] = test: Effect of the compound(2.5 uM) on DNA synthesis in L1210 cells in culture measured as incorporation of [5-3H]-Urd; format: functional, Mus musculus
L1210 [25] = test: Effect of the compound(2.5 uM) on DNA synthesis in L1210 cells in culture measured as incorporation of [3H]L-Leu; format: functional, Mus musculus; conditions: in the assay text read “protein synthesis” for “DNA synthesis”; summary of the method: as §3
P388 [26] = test: Compound was evaluated for antitumor activity against mice implanted with lymphatic leukemia P388 cells (10e6 tumor cells) after intraperitoneal administration of 13 mg/kg per injection (1-5 days); format: functional; conditions: Mus musculus, P388, ip; summary of the method: as §1
L1210 [27] = test: Effect of the compound(2.5 uM) on RNA synthesis in L1210 cells in culture measured as […]; format: functional, Mus musculus
L1210 [28] = test: Effect of the compound(10 uM) on DNA synthesis in L1210 cells in culture measured as incorporation of [3H]dThd; format: functional, Mus musculus; summary of the method: as §3

**Q.** What does the source list for `CCOC(=O)Nc1cc(N[C@@H](C)C(=O)c2ccccc2)c([N+](=O)[O-])c(N)n1`?
**A.** IC50 (L1210 [1]): 27 µM; ILS at 400 mg/kg (P388 [2]): 39%

**Q.** Which ILS at 50 mg/kg (L1210 [3]) does the source give for `CCOC(=O)Nc1cc(NC(c2ccccc2)c2ccccc2)c([N+](=O)[O-])c(N)n1` here?
**A.** The ILS at 50 mg/kg was 0%.

**Q.** For `CCOC(=O)Nc1cc(N)c(N)c(N)n1`, which ILS at 100 mg/kg (P388 [4]) is on record?
**A.** Its ILS at 100 mg/kg is 0%.

**Q.** And the IC50 [5]?
**A.** The IC50 was 10 µM.

**Q.** What does the source list for `CCOC(=O)Nc1cc(NC(C)/C(=N/O)c2ccc(O)cc2)c([N+](=O)[O-])c(N)n1` (centres undefined)?
**A.** IC50 (L1210 [1]): 18 µM; ILS at 5 mg/kg (P388 [6]): 57%

**Q.** Which ILS at 50 mg/kg (L1210 (mouse)) does the source give for `CCOC(=O)Nc1cc(N(C)CC(O)c2ccccc2)c(N)c(N)n1` (centres undefined) here?
**A.** Its ILS at 50 mg/kg is 4%.

**Q.** For `COC(=O)Nc1cc(NC(C)/C(=N/O)c2ccccc2)c([N+](=O)[O-])c(N)n1` (centres undefined), which IC50 (L1210 [1]) is on record?
**A.** Its IC50 is 5.8 µM.

**Q.** What about the Cells in metaphase (L1210 [7]) of the same compound?
**A.** Its Cells in metaphase is 3%.

**Q.** What about the “Uridine incorporation into DNA (% of control)” value (L1210 [8]) of the same compound?
**A.** Its value is 46% and 62%.

**Q.** And the Cells in metaphase (L1210 [9])?
**A.** Its Cells in metaphase is 2%.

**Q.** What about the Control (L1210 [10]) of the same compound?
**A.** The Control was 21%.

**Q.** What about the Control (L1210 [11]) of the same compound?
**A.** The Control was 26%.

**Q.** What about the Cells in metaphase (L1210 [12]) of the same compound?
**A.** Its Cells in metaphase is 3%.

**Q.** What about the Control (L1210 [13]) of the same compound?
**A.** The Control was 64%.

**Q.** And the Control (L1210 [14])?
**A.** Its Control is 86%.

**Q.** What about the Control (L1210 [15]) of the same compound?
**A.** Its Control is 40%.

**Q.** What about the Cells in metaphase (L1210 [16]) of the same compound?
**A.** The Cells in metaphase was 14%.

**Q.** What about the Control (L1210 [17]) of the same compound?
**A.** The Control was 52%.

**Q.** And the Control (L1210 [18])?
**A.** Its Control is 52% and 89%.

**Q.** What about the Cells in metaphase (L1210 [19]) of the same compound?
**A.** The Cells in metaphase was 25%.

**Q.** What about the Control (L1210 [20]) of the same compound?
**A.** The Control was 79%.

**Q.** And the ILS at 75 mg/kg (P388 [21])?
**A.** The ILS at 75 mg/kg was 82%.

**Q.** What about the Control (L1210 [22]) of the same compound?
**A.** The Control was 65%.

**Q.** What does the source list for `CCOC(=O)Nc1cc(NC(C)C(=O)c2ccccc2)c([N+](=O)[O-])c(N)n1` (centres undefined)?
**A.** IC50 (L1210 [1]): 37 µM; ILS at 300 mg/kg (P388 [23]): 2%

**Q.** What does the source list for `CCOC(=O)Nc1cc(NC(C)/C(=N/O)c2ccc(OC)cc2)c([N+](=O)[O-])c(N)n1` (centres undefined)?
**A.** IC50 (L1210 [1]): 4.2 µM; Cells in metaphase (L1210 [7]): 6%; Uridine incorporation into DNA (% of control) (L1210 [8]): 39%; Cells in metaphase (L1210 [9]): 2%; Control (L1210 [24]): 78% and 73%; Cells in metaphase (L1210 [12]): 26%; Control (L1210 [14]): 47%; Control (L1210 [25]): 69%; Control (L1210 [15]): 82%; ILS at 13 mg/kg (P388 [26]): 84%; Cells in metaphase (L1210 [16]): 2%; Control (L1210 [27]): 55%; Control (L1210 [17]): 35%; Control (L1210 [18]): 60%; Cells in metaphase (L1210 [19]): 24%; Control (L1210 [28]): 44%; Control (L1210 [20]): 87%
